This is an account of results in ChEMBL document CHEMBL3286196 (J Med Chem, 2014).

Activity calls are given as the source filed them. No cut-off for these calls is given here.

Usually IC50 stands for the concentration that gives 50% inhibition.

Experiment [1] relates to T1, Thioredoxin reductase 1, cytoplasmic (Rattus norvegicus), O89049 [U498C].
T1 sequence (whole entry): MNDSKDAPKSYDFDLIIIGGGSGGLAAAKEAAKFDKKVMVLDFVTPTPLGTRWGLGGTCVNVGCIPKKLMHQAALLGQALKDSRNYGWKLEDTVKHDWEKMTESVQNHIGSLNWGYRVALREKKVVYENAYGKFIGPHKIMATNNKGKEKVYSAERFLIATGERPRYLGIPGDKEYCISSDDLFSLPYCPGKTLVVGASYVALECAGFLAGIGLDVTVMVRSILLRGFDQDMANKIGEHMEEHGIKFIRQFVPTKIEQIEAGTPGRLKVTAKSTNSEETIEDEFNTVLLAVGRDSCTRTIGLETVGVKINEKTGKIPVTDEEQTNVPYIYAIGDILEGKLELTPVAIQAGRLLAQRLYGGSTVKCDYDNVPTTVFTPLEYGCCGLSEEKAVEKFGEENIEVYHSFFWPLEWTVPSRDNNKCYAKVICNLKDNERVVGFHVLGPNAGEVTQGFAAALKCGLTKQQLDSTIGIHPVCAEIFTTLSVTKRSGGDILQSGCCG
The experiment can be described thus: Binding affinity to NADPH-reduced rat recombinant TrxR1 U498C mutant after 30 mins by SDS-PAGE. A digest of the protocol: (§1)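 Proteins were reduced, then incubated with the labelling compound for 30 min at room temperature. Samples were separated by SDS-PAGE. The gel was imaged by fluorescence and then stained with Coomassie Blue.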

The species entered for a further experiment is Rattus norvegicus. The experiment can be described thus: Binding affinity to NADPH-reduced rat recombinant wild type TrxR after 30 mins by SDS-PAGE. A digest of the protocol: as §1
The subject of the next experiment is HepG2. The experiment can be described thus: Cytotoxicity against human HepG2 cells assessed as inhibition of proliferation after 48 hrs by MTT assay. As to conditions: HepG2, 48 h. Type of experiment: functional, cell-based. (Tetrazolium dyes change colour on reduction, which living cells bring about.)
In experiment [2] the test system is HL-60. Description: Cytotoxicity against human HL60 cells assessed as inhibition of proliferation after 48 hrs by MTT assay. Type of experiment: functional, cell-based. To be noted: HL-60, 48 h.
Another experiment deals with HeLa. The experiment can be described thus: Cytotoxicity against human HeLa cells assessed as inhibition of proliferation after 48 hrs by MTT assay. The class given is functional, cell-based.
Experiment [3] is described as follows: Cytotoxicity against human […] cells assessed as inhibition of proliferation after 48 hrs by MTT assay. Type of experiment: functional, cell-based.
Experiment [4] has as its system HL-60. The experiment can be described thus: Cytotoxicity against human HL60 cells assessed as inhibition of proliferation after 72 hrs by MTT assay. The class given is functional, cell-based. As to conditions: HL-60, 72 h.

On to `Nc1ccc2c3c(cccc13)C(=O)N(CCCCCC(=O)Nc1ccc([As](O)O)cc1)C2=O`, for which the result (in experiment [1]; in the experiment filed under Rattus norvegicus) was Active.

As to `Nc1ccc([As](=O)(O)O)cc1` [ARSANILIC ACID], the IC50 (in the experiment with HepG2; in the experiment with HL-60 [2]; in the experiment on HeLa; in experiment [3]; in the experiment with HL-60 [4]) was > 10 µM each time.

Regarding `O=[As][As+](=O)[O-]` (centres undefined) [ARSENIC TRIOXIDE], the IC50 in the experiment with HepG2 was > 10 µM; in the experiment on HL-60 [2], 6.5 µM; with HeLa it was > 10 µM; in experiment [3] it was > 10 µM; with HL-60 [4], 5.7 µM.

As to `Nc1ccc2c3c(cccc13)C(=O)N(CCCCCC(=O)Nc1ccc([As]3SCCCS3)cc1)C2=O`, in experiment [1], the result was Active. Further, the outcome in the experiment filed under Rattus norvegicus was inactive.
